Source: PubChem BioAssay
Rows were chosen to be rich in hits. Some 3% of all compounds tested hit in one or more screens of this group.
SENP7 block – SENP7 protease inhibitors, primary screen, biochemical, luminescence, uHTS | recombinant SENP7, Z-RLRGG-aminoluciferin luminescence, 40 min | inhibition, % at 5 µM | 330,000 compounds, 1.5% hits;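 active means inhibition above about 50% at the single test dose, limit read from the data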;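 further: plate controls were DMSO with enzyme for no effect and no enzyme buffer wells for full effect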
SENP8 block-1 – human SENP8 protease inhibitors, primary screen, biochemical, fluorescence, Nedd8 protein substrate, uHTS | Sentrin-specific protease 8 (Homo sapiens), Q96LD8 | recombinant SENP8 | inhibition, % at 20 µM | 360,000 compounds, 0.64% hits; in the data active means inhibition mostly above about 40%, no sharp cut-off; inactive means mostly below about 27%
SENP8 block-2 – SENP8 protease inhibitors, primary screen, biochemical, luminescence | purified SENP8, Z-RLRGG-aminoluciferin cleavage | inhibition, % at 10 µM | 330,000 compounds, 1.2% hits; in the data active means inhibition above about 50%
UBC13 inh – UBC13 polyubiquitin chain formation inhibitors, primary screen, biochemical, TR-FRET, uHTS | Ubiquitin-conjugating enzyme E2 N (Homo sapiens), P61088 | inhibition, % at 20 µM | 330,000 compounds, 0.47% hits | AID 485273, 2010; in the data active means inhibition above about 45%, passing the limit was not always enough
SENP6 inh – SENP6 protease inhibitors, primary screen, biochemical, luminescence, uHTS; Sentrin-specific protease 6 (Homo sapiens), Q9GZR1; Recombinant SENP6 catalytic domain, aminoluciferin luminescence; inhibition, % at 10 µM; 330,000 compounds, 1.8% hits; AID 2599, 2010;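 active means inhibition above about 50% at the single tested dose, limit read from the data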;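 further: plate controls were DMSO wells with enzyme for no effect and DMSO wells lacking enzyme for full effect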
Apaf1 inhib – inhibitors of human Apaf-1 apoptosome, primary screen, biochemical, DEVD-Rh110 fluorescence, uHTS; Apoptotic protease-activating factor 1 (Homo sapiens), O14727; reconstituted apoptosome caspase-3 activity; inhibition, % at 20 µM; 330,000 compounds, 0.71% hits; AID 489030, 2010; active means inhibition of at least 40% at 20 µM;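 further: plate controls were DMSO wells for no effect and DEVD-CHO caspase inhibitor wells for full effect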
Target sequence (O14727 whole entry, looked up): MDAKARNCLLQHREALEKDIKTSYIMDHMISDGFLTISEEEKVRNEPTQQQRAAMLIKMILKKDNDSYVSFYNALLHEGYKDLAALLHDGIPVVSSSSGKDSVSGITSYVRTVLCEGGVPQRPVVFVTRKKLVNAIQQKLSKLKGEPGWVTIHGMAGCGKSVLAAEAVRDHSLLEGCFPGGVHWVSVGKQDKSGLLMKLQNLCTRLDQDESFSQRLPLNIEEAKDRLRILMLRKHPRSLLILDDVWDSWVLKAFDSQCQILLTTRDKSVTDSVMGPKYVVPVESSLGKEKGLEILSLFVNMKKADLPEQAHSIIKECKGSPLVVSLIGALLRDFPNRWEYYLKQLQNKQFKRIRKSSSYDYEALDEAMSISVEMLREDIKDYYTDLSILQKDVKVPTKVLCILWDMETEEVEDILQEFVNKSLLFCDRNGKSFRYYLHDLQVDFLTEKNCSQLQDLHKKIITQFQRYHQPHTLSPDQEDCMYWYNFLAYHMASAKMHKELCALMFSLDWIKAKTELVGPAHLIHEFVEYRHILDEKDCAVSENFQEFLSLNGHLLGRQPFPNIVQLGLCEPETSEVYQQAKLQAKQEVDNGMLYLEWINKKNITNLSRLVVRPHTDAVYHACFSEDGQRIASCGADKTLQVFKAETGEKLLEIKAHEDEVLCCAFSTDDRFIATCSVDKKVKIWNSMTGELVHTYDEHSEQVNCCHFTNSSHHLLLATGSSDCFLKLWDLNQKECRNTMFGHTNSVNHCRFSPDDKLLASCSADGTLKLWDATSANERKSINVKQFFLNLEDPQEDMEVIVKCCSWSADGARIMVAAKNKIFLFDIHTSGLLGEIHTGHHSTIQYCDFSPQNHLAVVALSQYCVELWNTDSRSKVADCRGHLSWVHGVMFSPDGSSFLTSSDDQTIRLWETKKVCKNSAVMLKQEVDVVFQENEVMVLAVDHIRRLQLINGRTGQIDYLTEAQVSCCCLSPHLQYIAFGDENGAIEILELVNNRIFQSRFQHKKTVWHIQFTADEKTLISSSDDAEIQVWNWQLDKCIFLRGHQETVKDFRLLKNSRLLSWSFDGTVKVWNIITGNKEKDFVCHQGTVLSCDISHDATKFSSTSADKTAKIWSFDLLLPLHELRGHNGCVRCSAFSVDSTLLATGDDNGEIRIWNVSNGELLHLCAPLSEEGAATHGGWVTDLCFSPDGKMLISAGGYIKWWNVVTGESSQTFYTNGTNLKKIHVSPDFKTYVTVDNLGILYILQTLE
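Assay system – apoptosome proteins · Medium – Hepes buffer, pH 7.5 · Also added – cytochrome c with DEVD-Rh110 · Timing – 30 min compound preincubation, 50 min activation, room temperature · Detection – Rh110 fluorescence, excitation 480 nm, emission 540 nm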
SENP8 confirm – SENP8 protease inhibitors, retest, confirmation, biochemical, luminescence, single concentration; shares compounds with SENP7 block; Recombinant SENP8, Z-RLRGG-aminoluciferin luminescence, 60 min; inhibition, % at 12.5 µM; 6,200 compounds, 40% hits; AID 488912, 2010;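 active means mean inhibition across replicates above about 50%, limit read from the data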
SENP6 conf – SENP6 protease inhibitors, confirmation, biochemical, luminescence, single concentration. shares compounds with SENP7 block. recombinant SENP6, Z-RLRGG-aminoluciferin luminescence. inhibition, % at 12.5 µM. 6,200 compounds, 58% hits
SENP7 confirm – SENP7 protease inhibitors, retest, confirmation, biochemical, luminescence, single concentration; shares compounds with SENP7 block; recombinant SENP7, Z-RLRGG-aminoluciferin luminescence, 40 min; inhibition, % at 12.5 µM; 6,200 compounds, 69% hits; AID 488917, 2010
Casp3 SENP sel – caspase-3 protease inhibitors, confirmation, selectivity assay for SENP inhibitor project, biochemical, single concentration | shares compounds with SENP7 block | purified caspase-3, Z-DEVD-aminoluciferin luminescence, 60 min | inhibition, % at 12.5 µM | 6,200 compounds, 60% hits;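 active means mean inhibition above about 50%, limit read from the data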;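 further: plate controls were enzyme with DMSO for no effect and wells without caspase-3 for full effect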
Luc interf – interferes with luciferase luminescence in SENP counter-screen | shares compounds with SENP7 block | Pre-incubated SENP8/Z-RLRGG-aminoluciferin, luciferase luminescence interference | inhibition, % at 12.5 µM | 6,200 compounds, 39% hits | AID 488919;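 active means mean inhibition above about 50% when retested at one dose, limit read from the data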;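 further: plate controls were DMSO wells with completed reaction for no effect and substrate without enzyme for full effect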
* = called active by the depositor; i = inactive; / = no result shown.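 How the source made its calls, unless noted: active means mean inhibition above about 50% in the one-dose retest (limit read from the data); inactive means the rest.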

SMILES	SENP7 block	SENP8 block-1	SENP8 block-2	UBC13 inh	SENP6 inh	Apaf1 inhib	SENP8 confirm	SENP6 conf	SENP7 confirm	Casp3 SENP sel	Luc interf
CCC(=O)N1CCCC1(C)C(=O)Nc1ccc2nc(C)ccc2c1 (stereo not given)	/	-60	/	/	/	/	/	/	/	/	/
Clc1ccc2nc(N3CCCCC3)sc2c1	90*	33	88*	4	97*	3	78*	84*	89*	82*	46
O=C(NCc1cc(Cl)cc(Cl)c1)c1ccc2sc([C@H]3C[C@H](O)[C@@H](CO)O3)nc2c1	/	-20	/	/	/	/	/	/	/	/	/
CC(/C=C1\SC(=S)N(NS(=O)(=O)c2ccc(C)cc2)C1=O)=C\c1ccccc1	13	38	84*	-2	-13	1	-9	84*	11	23	7
COc1cc(C(=O)Nc2ccc3c(c2)OCCO3)ccc1OC(F)F	77*	11	62*	-8	82*	2	6	71*	90*	76*	75*
CCOC(=O)N1CCN(C(=O)c2ccc3c(c2)sc2nc(-c4ccc(OC)cc4)cn23)CC1	2	-166	-2	15	-2	11	/	/	/	/	/
COc1ccc(C(=O)COC(=O)c2ccccc2O)c(OC)c1	43	-20	31	-5	51*	-5	51*	44	37	28	29
O=C(Nc1ccc2c(c1)OCCO2)c1cccc(C(=O)Nc2ccc3c(c2)OCCO3)c1	-3	14	5	7	4	1	/	/	/	/	/
O=C1c2ccccc2C(c2nnnn2-c2ccc3ccccc3c2)N1C1CC1 (stereo not given)	/	2	/	/	/	/	/	/	/	/	/
c1ccc(-c2nnc(-c3ccccn3)s2)nc1	89*	-20	83*	-7	90*	10	91*	93*	102*	96*	88*
CCCCCCSc1cccc(-c2nc3cc(C)ccn3c2NC2CCCCC2)c1	5	i	0	36	-17	21	/	/	/	/	/
Cc1ccc(S(=O)(=O)N2[C@@H](c3cccc(Cl)c3)C(C(=O)OC(C)(C)C)=CC[C@H]2c2ccc(C(C)C)cc2)cc1	/	25	/	/	/	/	/	/	/	/	/
O=C1/C(=C/c2cccs2)COc2ccccc21	83*	10	81*	14	98*	1	86*	92*	90*	69*	94*
CC1=NN(c2ccccc2)C(=O)C1N=Nc1cccc(O)c1 (stereo not given)	-4	27	4	-40	5	2	/	/	/	/	/
C/C(=N\NC(=O)c1cc2ccccc2cc1O)c1cccs1	89*	-45	86*	1	93*	8	12	94*	101*	96*	34
C(=C\c1ccccc1)/CN1CCN(C(c2cc3ccccc3o2)c2nnnn2C2CCCCC2)CC1 (stereo not given)	/	14	/	/	/	/	/	/	/	/	/
C=CCN1[C@@H](Cc2ccccc2)COCCS1(=O)=O	/	5	/	/	/	/	/	/	/	/	/
Cc1cc(C)c2c(=O)n3c(nc2c1)C(CC(C)C)NC(=O)c1cccnc1-3 (stereo not given)	/	-5	/	/	/	/	/	/	/	/	/
